The values below come from publication PMC7978421 (Science Advances, 2021).

Assay [1] concerns the target hASF1A(1-156) (Homo sapiens, UniProt Q9Y294). Nature of the assay: Isothermal titration calorimetry. The format is binding. A general note: ITC needs no label: the signal is the heat of the interaction.
For assay [2], the target named is 15N hASF1A(1-156) (Homo sapiens, UniProt Q9Y294). Nature of the assay: NMR 1H-15N SOFAST HMQC titration of 15N-hASF1A. It is filed as binding. In a few lines: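 Uniformly 15N-labelled hASF1A(1-156) (M9, 15NH4Cl) at 40 μM in 50 mM tris-HCl pH 7.5, 0.1 mM EDTA, DSS, NaN3, protease inhibitors, 10% D2O. Spectra at 293 or 298 K, 600 MHz, with stepwise test compound additions. Δδ = √(ΔHN² + (0.17ΔN)²), normalised to saturation maximum. Kd fitted against total compound concentration for nine residues shifting >0.07 ppm; mean ± SD reported.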

In assay [3] the target is ASF1. Particulars: cited from earlier work.
Setting [4] is: VP-ITC, 20°C, 50 mM tris-HCl pH 7.5, at least duplicate.

hASF1A(1-156), sequence (Q9Y294 1-156): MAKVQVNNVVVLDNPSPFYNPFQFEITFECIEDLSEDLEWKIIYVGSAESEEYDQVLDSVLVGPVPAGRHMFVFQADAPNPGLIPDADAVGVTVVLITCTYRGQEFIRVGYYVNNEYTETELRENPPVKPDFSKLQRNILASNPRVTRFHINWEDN
15N hASF1A(1-156), sequence (Q9Y294 1-156): as above

As for `CC[C@H](C)[C@H](NC(=O)[C@H](CCCNC(=N)N)NC(=O)NC[C@H](CCC(N)=O)NC(=O)NC[C@H](CC(C)C)NC(=O)NC[C@H](CCCNC(=N)N)NC(=O)NC[C@H](Cc1ccc2ccccc2c1)NC(=O)[C@H](CCCCN)NC(=O)[C@H](CCC(=O)O)NC(C)=O)C(=O)N[C@@H](C)C(N)=O` [C2], binding in assay [1] was characterised by a dissociation constant (Kd) of 2.7 ± 0.6 µM. Further, in assay [1] (ITC), the “Affinities times lower than the P1 to P4 peptide series” value was 10 to 80 times. In addition, in assay [1] (setting [4]), the “N (ITC stoichiometry)” value is recorded as 1.0 ± 0.1, the ΔH was -2.2 ± 0.1 kcal/mol and the “−TΔS” value was -4.8 ± 0.2 kcal/mol. Also, the Kd – broadly, a measure of binding affinity in units of concentration – in assay [2] was found to be 4 ± 1 µM. Moreover, in assay [2] (NMR titration, chemical shift variation of hASF1A residues), the “Exchange regime upon 15N-ASF1 titration” value is “fast exchange rate”.

Turning to ASTEEKWARLARRIAGAGGVTLDGFG [ip4], the “Affinity for ASF1” value in assay [3] is reported as “low nanomolar range”.
